Data: ChEMBL document CHEMBL3352173, “Optimization of pyrrolamide topoisomerase II inhibitors toward identification of an antibacterial clinical candidate (AZD5099)” (J Med Chem, 2014)
≈ marks a conversion by molar mass, not a printed value.

Legend:
[1] = molecular target: DNA gyrase subunit B (Staphylococcus aureus, UniProt P0A0K8); experiment: Inhibition of ATPase activity of Staphylococcus aureus GyrB
Summary of the method: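 IC50 was determined against S. aureus GyrB in the routine screening assay. The enzyme concentration limits resolution below 10 nM.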

[2] = test system: Streptococcus pneumoniae; experiment: Antibacterial activity against Streptococcus pneumoniae by broth microdilution/CLSI method; format: functional; settings: Streptococcus pneumoniae; read-out: MIC
[3] = Ratio of MIC for methicillin, quinolone-resistant Staphylococcus aureus to fraction unbound in human plasma; format: ADME
[4] = Solubility of the compound; format: physicochemical
[5] = test system: Streptococcus pyogenes; experiment: Antimicrobial activity against Streptococcus pyogenes by broth microdilution/CLSI method; format: functional
[6] = test system: Moraxella catarrhalis; experiment: Antimicrobial activity against Moraxella catarrhalis by broth microdilution/CLSI method; format: functional; settings: Moraxella catarrhalis; read-out: MIC
[7] = test system: Staphylococcus aureus; experiment: Antimicrobial activity against methicillin-sensitive Staphylococcus aureus by broth microdilution/CLSI method; format: functional; settings: Staphylococcus aureus; read-out: MIC
[8] = test system: Escherichia coli; experiment: Antimicrobial activity against wild-type Escherichia coli Eco523 by broth microdilution/CLSI method; format: functional; settings: Escherichia coli, Eco523; read-out: MIC
[9] = Percentage unbound in human plasma; format: ADME, cell-free
[10] = test system: Escherichia coli; experiment: Antimicrobial activity against Escherichia coli tolC- by broth microdilution/CLSI method; format: functional; settings: Escherichia coli; read-out: MIC
[11] = test system: Haemophilus influenzae; experiment: Antimicrobial activity against Haemophilus influenzae by broth microdilution/CLSI method; format: functional; settings: Haemophilus influenzae; read-out: MIC
[12] = Octanol-phosphate buffer distribution coefficient, log D of the compound at pH 7.4 by shake flask method; format: physicochemical
[13] = test system: Staphylococcus aureus; experiment: Antimicrobial activity against methicillin, quinolone-resistant Staphylococcus aureus by broth microdilution/CLSI method; format: functional; settings: Staphylococcus aureus; read-out: MIC
[14] = Clearance in rat at 10 mg/kg, iv; format: ADME, organism-based; parameters: dose 10 mg/kg, route intravenous; settings: in vivo

Sequence of DNA gyrase subunit B (P0A0K8 whole entry): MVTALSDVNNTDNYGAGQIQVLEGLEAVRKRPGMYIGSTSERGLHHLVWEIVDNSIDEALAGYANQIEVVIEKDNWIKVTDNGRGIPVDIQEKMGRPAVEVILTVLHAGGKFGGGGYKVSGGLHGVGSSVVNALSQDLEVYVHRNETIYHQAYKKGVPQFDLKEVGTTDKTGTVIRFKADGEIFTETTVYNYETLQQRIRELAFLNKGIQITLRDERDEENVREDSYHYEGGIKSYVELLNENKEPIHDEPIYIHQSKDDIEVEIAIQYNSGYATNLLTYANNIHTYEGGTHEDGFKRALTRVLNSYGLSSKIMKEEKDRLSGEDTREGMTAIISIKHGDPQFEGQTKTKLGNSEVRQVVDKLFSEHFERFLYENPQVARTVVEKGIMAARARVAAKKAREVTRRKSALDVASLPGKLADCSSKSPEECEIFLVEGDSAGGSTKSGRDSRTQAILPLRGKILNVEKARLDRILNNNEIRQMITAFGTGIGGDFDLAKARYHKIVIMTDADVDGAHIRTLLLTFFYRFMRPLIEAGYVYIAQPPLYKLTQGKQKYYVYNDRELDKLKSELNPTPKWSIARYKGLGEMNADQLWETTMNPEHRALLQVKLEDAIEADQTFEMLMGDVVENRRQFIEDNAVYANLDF

Compound | IC50 [1] | MIC [2] | Ratio [3] | solubility [4] | MIC [5] | MIC [6] | MIC [7] | MIC [8] | fraction unbound [9] | MIC [10] | MIC [11] | logD [12] | MIC [13] | clearance [14]
CO[C@H]1CN(c2nc(-c3ccccn3)c(C(=O)O)s2)CC[C@H]1NC(=O)c1[nH]c(C)c(Cl)c1Cl | < 9.8 nM | < 0.06 µg/mL | < 21 | < 1 µM | < 0.06 µg/mL | < 0.06 µg/mL | < 0.06 µg/mL | 8 µg/mL (≈ 15.7 µM) | 0.003 | 0.13 µg/mL (≈ 0.255 µM) | 0.5 µg/mL (≈ 0.98 µM) | > 2.5 |  | 
CO[C@H]1CN(c2nc(C(=O)O)c(C(N)=O)s2)CC[C@H]1NC(=O)c1[nH]c(C)c(Cl)c1Cl (racemic) | < 10 nM | 1 µg/mL (≈ 2.1 µM) | 160 |  |  | 2 µg/mL (≈ 4.2 µM) | > 8 µg/mL | > 8 µg/mL | 0.005 | 1 µg/mL (≈ 2.1 µM) | > 8 µg/mL | -0.63 |  | 
CO[C@H]1CN(c2nc(C(=O)N3CCOCC3)c(C(=O)O)s2)CC[C@H]1NC(=O)c1[nH]c(C)c(Cl)c1Cl (racemic) | < 10 nM | 2 µg/mL (≈ 3.66 µM) | > 57 | 200 µM (≈ 109 µg/mL) |  | 2 µg/mL (≈ 3.66 µM) | 8 µg/mL (≈ 14.6 µM) | > 8 µg/mL | 0.14 | 4 µg/mL (≈ 7.32 µM) | 8 µg/mL (≈ 14.6 µM) | -0.99 | > 8 µg/mL | 
CO[C@H]1CN(c2nc(C(F)F)c(C(=O)O)s2)CC[C@H]1NC(=O)c1[nH]c(C)c(Cl)c1Cl | < 10 nM | 0.063 µg/mL (≈ 0.13 µM) |  | 690 µM (≈ 333 µg/mL) | 0.13 µg/mL (≈ 0.269 µM) | 0.063 µg/mL (≈ 0.13 µM) | 2 µg/mL (≈ 4.14 µM) | > 8 µg/mL |  | 0.5 µg/mL (≈ 1.03 µM) | 1 µg/mL (≈ 2.07 µM) | 0.52 | 2 µg/mL (≈ 4.14 µM) | 70 mL/min/kg
CO[C@H]1CN(c2nc(C(N)=O)c(C(=O)O)s2)CC[C@H]1NC(=O)c1[nH]c(C)c(Cl)c1Cl | < 10 nM | 0.039 µg/mL (≈ 0.0819 µM) | 12 | 280 µM (≈ 133 µg/mL) | 0.039 µg/mL (≈ 0.0819 µM) | 0.02 µg/mL (≈ 0.042 µM) | 0.5 µg/mL (≈ 1.05 µM) | > 8 µg/mL | 0.043 | 0.32 µg/mL (≈ 0.672 µM) | 0.16 µg/mL (≈ 0.336 µM) | 0.85 | 0.5 µg/mL (≈ 1.05 µM) | 
CO[C@H]1CN(c2nc(-c3cncnc3)c(C(=O)O)s2)CC[C@H]1NC(=O)c1[nH]c(C)c(Cl)c1Cl | < 10 nM | < 0.1 µg/mL | 290 | 260 µM (≈ 133 µg/mL) | 0.4 µg/mL (≈ 0.782 µM) | 0.4 µg/mL (≈ 0.782 µM) | 3.2 µg/mL (≈ 6.26 µM) | > 100 µg/mL | 0.011 | 0.8 µg/mL (≈ 1.56 µM) | 1.6 µg/mL (≈ 3.13 µM) | 0.35 | 3.2 µg/mL (≈ 6.26 µM) | 
CO[C@H]1CN(c2nc(-c3csc(N)n3)c(C(=O)O)s2)CC[C@H]1NC(=O)c1[nH]c(C)c(Cl)c1Cl | < 9.8 nM | < 0.06 µg/mL | < 6.3 | < 1 µM | < 0.06 µg/mL | < 0.06 µg/mL | < 0.06 µg/mL | 4 µg/mL (≈ 7.53 µM) | < 0.01 | < 0.06 µg/mL | 0.5 µg/mL (≈ 0.941 µM) | 3 |  | 
CO[C@H]1CN(c2nc(-c3nccn3C)c(C(=O)O)s2)CC[C@H]1NC(=O)c1[nH]c(C)c(Cl)c1Cl | < 10 nM | < 0.06 µg/mL | 5.2 | 12 µM (≈ 6.16 µg/mL) | < 0.06 µg/mL | < 0.06 µg/mL | < 0.06 µg/mL | 8 µg/mL (≈ 15.6 µM) | 0.011 | < 0.06 µg/mL | 0.25 µg/mL (≈ 0.487 µM) | > 3 |  | 
CO[C@H]1CN(c2nc(C(=O)O)c(C)s2)CC[C@H]1NC(=O)c1[nH]c(C)c(Cl)c1Cl | < 10 nM | 0.031 µg/mL (≈ 0.0693 µM) | 19 | > 1000 µM | 0.063 µg/mL (≈ 0.141 µM) | 0.063 µg/mL (≈ 0.141 µM) | 0.13 µg/mL (≈ 0.291 µM) | > 8 µg/mL | 0.007 | 0.25 µg/mL (≈ 0.559 µM) | 0.25 µg/mL (≈ 0.559 µM) | 1.2 | 0.13 µg/mL (≈ 0.291 µM) | 
COc1ccnc(-c2nc(N3CC[C@@H](NC(=O)c4[nH]c(C)c(Cl)c4Cl)[C@@H](OC)C3)sc2C(=O)O)n1 | < 10 nM | < 0.06 µg/mL | 1.75 |  | < 0.06 µg/mL | < 0.06 µg/mL | < 0.06 µg/mL | 16 µg/mL (≈ 29.6 µM) | 0.036 |  | 0.25 µg/mL (≈ 0.462 µM) |  |  | 6.3 mL/min/kg
CO[C@H]1CN(c2nc(C(=O)NCCN3CCOCC3)c(C(=O)O)s2)CC[C@H]1NC(=O)c1[nH]c(C)c(Cl)c1Cl | < 10 nM | 0.031 µg/mL (≈ 0.0526 µM) | 9.2 | > 1000 µM | 0.031 µg/mL (≈ 0.0526 µM) | 0.031 µg/mL (≈ 0.0526 µM) | 0.25 µg/mL (≈ 0.424 µM) | > 8 µg/mL | 0.054 | 0.25 µg/mL (≈ 0.424 µM) | 0.25 µg/mL (≈ 0.424 µM) | 1 | 0.5 µg/mL (≈ 0.848 µM) | 
